Measurements from ChEMBL document CHEMBL1127031, “Development of high-affinity 5-HT3 receptor antagonists. Structure-affinity relationships of novel 1,7-annelated indole derivatives” (J Med Chem, 1993).
Blank lines part the entries; values can stand above or below the compound they belong to.

Columns and labels:
[1] = target: T1, Serotonin 3 (5-HT3) receptor (Rattus norvegicus, UniProt P35563+Q9JJ16); assay: Displacement of [3H]GR-65630 binding to 5-hydroxytryptamine 3 receptor in rat brain cortical membranes; format: cell membranes, Membrane
T1 sequence (P35563 whole entry): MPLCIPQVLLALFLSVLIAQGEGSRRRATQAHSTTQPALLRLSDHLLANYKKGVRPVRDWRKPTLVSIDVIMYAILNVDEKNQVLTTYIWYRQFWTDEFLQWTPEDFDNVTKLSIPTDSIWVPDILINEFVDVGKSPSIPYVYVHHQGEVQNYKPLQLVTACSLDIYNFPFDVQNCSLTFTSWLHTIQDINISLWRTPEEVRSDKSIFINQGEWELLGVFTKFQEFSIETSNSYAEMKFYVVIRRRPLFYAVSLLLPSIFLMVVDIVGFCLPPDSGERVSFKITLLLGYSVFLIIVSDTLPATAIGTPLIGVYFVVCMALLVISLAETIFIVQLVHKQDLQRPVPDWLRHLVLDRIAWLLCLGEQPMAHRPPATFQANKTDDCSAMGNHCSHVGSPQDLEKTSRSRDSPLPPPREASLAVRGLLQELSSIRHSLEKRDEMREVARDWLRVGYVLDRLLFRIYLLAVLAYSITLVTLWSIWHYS
T1 sequence (Q9JJ16 whole entry): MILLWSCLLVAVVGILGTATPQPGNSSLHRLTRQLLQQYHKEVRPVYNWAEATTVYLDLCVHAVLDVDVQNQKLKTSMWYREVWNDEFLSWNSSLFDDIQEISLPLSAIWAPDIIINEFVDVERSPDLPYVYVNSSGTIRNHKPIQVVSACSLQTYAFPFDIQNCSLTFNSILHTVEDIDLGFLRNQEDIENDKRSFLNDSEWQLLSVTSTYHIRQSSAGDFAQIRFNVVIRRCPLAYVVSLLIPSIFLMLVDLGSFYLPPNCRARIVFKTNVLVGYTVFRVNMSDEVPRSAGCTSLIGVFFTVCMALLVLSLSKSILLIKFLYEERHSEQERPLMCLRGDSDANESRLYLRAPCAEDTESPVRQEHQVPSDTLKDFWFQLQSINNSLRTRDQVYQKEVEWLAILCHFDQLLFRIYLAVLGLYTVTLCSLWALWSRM
Method in brief: (§1)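 Radioligand displacement on membrane preparations with glass-fibre filtration and liquid scintillation counting of tritium after overnight equilibration. Four to six test concentrations were used. IC50 came from log-probit linear regression. Ki = IC50/(1 + S/Kd), where S is the [3H]label concentration. Ki is the mean of at least three independent experiments run on different days with different membrane preparations.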

[2] = target: GABA-A receptor; anion channel; assay: Displacement of [3H]- Diazepam from rat GABA-A benzodiazepine receptor; format: protein-complex assay; method in brief: as §1
[3] = target: T2, Voltage-gated L-type calcium channel (Rattus norvegicus, UniProt P22002+Q02485+P27732); assay: Inhibition of [3H]nitrendipine binding to L-type calcium channel dihydropyridine site of rat brain
Method in brief: (§2)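 Radioligand displacement on tissue membrane suspensions, with 4–6 concentrations of unlabeled test drug. Bound label was collected on GF/B glass-fibre filters, equilibrated overnight in scintillant, and counted for tritium. […] Ki = IC50/(1 + S/Kd), where S is the label concentration. Each value is the mean of ≥3 independent experiments on different days with different membrane preparations.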

[4] = target: T2, Voltage-gated L-type calcium channel; assay: Inhibition of [3H]D-888 binding to L-type calcium channel verapamil site of rat brain; method in brief: as §2
[5] = target: Cholecystokinin receptor type A (Rattus norvegicus, UniProt P30551); assay: The binding affinity was measured on cholecystokinin type A receptor using [3H]- CCK-8 as radioligand.
[6] = target: Gastrin/cholecystokinin type B receptor (Rattus norvegicus, UniProt P30553); assay: The binding affinity was measured on cholecystokinin type B receptor using [3H]- CCK-8 as radioligand.
D(1A) dopamine receptor = D(1A) dopamine receptor (Rattus norvegicus, UniProt P18901); assay: The binding affinity was measured on dopamine receptor D1 using [3H]- dopamine as radioligand.
D(2) dopamine receptor = D(2) dopamine receptor (Rattus norvegicus, UniProt P61169); assay: The binding affinity was measured on dopamine receptor D2 using [3H]- spiperone as radioligand.
D(2) dopamine receptor, sequence (P61169 whole entry): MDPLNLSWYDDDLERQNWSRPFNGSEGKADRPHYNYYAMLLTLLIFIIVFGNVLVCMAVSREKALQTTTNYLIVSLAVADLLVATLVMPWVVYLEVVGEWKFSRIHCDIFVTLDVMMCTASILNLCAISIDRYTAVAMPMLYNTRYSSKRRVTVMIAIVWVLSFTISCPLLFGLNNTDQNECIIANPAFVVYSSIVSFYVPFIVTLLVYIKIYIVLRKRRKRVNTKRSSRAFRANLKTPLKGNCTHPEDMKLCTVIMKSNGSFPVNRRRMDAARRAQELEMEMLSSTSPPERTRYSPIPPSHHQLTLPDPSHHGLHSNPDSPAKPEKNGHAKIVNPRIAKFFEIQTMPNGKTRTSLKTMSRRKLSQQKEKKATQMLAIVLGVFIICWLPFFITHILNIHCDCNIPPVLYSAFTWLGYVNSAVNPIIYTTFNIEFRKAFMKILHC

[7] = target: GABA-A receptor; anion channel; assay: Displacement of [3H]DH-muscimol from rat GABA-A receptor; format: protein-complex assay; method in brief: as §1
Histamine H1 receptor = Histamine H1 receptor (Rattus norvegicus, UniProt P31390); assay: The binding affinity was measured on histamine H1 receptor using [3H]- mepyramine as radioligand.
Histamine H3 receptor = Histamine H3 receptor (Rattus norvegicus, UniProt Q9QYN8); assay: The binding affinity was measured on histamine H3 receptor using [3H]- N-Me-histam as radioligand.
[8] = target: Muscarinic acetylcholine receptor M2 (Rattus norvegicus, UniProt P10980); assay: The binding affinity was measured on muscarine M2 receptor using [3H]- N-Me-SCOPOL as radioligand.; method in brief: as §2
[9] = target: Muscarinic acetylcholine receptor M1 (Rattus norvegicus, UniProt P08482); assay: The binding affinity was measured on muscarine M1 receptor using [3H]- pirenzepine as radioligand.
Muscarinic acetylcholine receptor M1, sequence (P08482 whole entry): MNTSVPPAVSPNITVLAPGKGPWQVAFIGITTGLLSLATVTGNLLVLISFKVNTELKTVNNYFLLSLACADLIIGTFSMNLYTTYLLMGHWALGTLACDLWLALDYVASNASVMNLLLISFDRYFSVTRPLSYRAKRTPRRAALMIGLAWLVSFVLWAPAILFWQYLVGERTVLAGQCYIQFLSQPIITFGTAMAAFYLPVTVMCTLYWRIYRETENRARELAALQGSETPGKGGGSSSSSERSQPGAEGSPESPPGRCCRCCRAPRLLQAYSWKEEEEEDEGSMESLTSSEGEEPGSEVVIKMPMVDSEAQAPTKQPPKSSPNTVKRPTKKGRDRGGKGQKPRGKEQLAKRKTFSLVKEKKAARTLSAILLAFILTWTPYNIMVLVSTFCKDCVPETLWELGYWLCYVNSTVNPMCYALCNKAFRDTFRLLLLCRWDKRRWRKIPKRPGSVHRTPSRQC

[10] = target: Glutamate receptor ionotropic, NMDA 2C (Rattus norvegicus, UniProt Q00961); assay: The binding affinity was measured on NMDA receptor using [3H]- CGS-19755 as radioligand.
Glutamate receptor ionotropic, NMDA 2C, sequence (Q00961 whole entry): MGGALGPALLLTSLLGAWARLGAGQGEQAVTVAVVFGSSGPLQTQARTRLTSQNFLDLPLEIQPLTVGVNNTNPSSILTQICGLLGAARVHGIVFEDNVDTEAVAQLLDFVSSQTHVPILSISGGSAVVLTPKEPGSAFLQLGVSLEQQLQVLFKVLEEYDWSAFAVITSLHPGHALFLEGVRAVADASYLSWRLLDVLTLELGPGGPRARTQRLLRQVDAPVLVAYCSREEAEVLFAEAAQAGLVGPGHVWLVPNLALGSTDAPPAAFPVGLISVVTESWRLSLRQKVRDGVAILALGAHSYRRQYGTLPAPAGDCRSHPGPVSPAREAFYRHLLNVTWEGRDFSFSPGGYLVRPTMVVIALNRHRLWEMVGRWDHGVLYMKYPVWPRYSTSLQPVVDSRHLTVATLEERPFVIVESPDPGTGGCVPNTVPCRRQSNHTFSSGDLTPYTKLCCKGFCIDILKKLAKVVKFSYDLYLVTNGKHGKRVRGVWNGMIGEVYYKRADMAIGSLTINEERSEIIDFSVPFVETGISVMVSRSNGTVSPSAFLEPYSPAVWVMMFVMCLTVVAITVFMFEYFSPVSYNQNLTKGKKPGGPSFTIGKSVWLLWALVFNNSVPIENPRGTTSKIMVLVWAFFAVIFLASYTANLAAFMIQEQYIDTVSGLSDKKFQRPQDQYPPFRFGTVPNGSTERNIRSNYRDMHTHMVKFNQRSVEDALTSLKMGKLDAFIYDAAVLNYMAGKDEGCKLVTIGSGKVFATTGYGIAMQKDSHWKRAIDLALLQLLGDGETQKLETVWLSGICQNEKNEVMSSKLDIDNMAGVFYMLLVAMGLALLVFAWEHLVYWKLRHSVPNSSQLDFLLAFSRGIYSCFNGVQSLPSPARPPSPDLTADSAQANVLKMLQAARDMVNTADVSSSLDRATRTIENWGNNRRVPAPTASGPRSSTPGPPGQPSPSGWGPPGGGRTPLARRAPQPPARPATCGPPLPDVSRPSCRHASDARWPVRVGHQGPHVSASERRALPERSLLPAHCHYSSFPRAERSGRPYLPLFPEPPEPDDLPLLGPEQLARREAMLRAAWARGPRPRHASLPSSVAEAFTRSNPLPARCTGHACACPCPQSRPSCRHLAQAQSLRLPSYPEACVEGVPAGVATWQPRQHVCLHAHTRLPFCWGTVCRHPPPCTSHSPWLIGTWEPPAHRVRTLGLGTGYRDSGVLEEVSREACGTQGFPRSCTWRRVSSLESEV

[11] = The binding affinity was measured on Na+2(BTX)brain receptor using [3H]- batrachotox as radioligand.; design: species or system Rattus norvegicus
Rattus norvegicus [12] = species: Rattus norvegicus; assay: Dose of antagonist which inhibits the by the 2-Me-5-HT induced slowing of the heart rate by 10 beats/5 s.; format: functional
Method in brief: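 Von Bezold-Jarisch reflex test in unrestrained conscious rats, with the compound given orally. The bradycardia (slowing of heart rate) was induced by 2-Me-5-HT. The value is the antagonist dose that reduces this slowing by 10 beats/5 s.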

Rattus norvegicus [13] = species: Rattus norvegicus; assay: The pA2 is the negative logarithm of the molar concentration of an antagonist which necessitates the doubling of the agonist dose to couteract the effect of that antagonist and restore the original response was measured in rat isolated vagus nerve test.; format: functional; conditions: read-out: pA2 (converted)
[14] = target: Thyrotropin-releasing hormone receptor (Rattus norvegicus, UniProt Q01717); assay: The binding affinity was measured on TRH receptor using [3H]- MeTRH as radioligand.
Thyrotropin-releasing hormone receptor, sequence (Q01717 whole entry): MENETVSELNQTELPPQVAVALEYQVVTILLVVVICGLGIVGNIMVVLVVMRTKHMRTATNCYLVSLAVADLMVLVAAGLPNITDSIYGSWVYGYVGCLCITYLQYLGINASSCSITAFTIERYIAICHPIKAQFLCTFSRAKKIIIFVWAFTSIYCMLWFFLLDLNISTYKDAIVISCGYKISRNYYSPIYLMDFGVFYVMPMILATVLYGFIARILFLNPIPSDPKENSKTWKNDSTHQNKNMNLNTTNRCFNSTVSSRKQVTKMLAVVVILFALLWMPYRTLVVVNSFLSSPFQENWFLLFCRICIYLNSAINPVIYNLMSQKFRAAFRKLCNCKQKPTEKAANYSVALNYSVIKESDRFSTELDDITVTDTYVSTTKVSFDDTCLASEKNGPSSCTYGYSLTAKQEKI

Adrenergic receptor beta = Adrenergic receptor beta (Rattus norvegicus, UniProt P18090+P10608+P26255); assay: The binding affinity was measured on beta-1,2-adrenergic receptor using [3H]- DHA as radioligand.; format: protein assay
[15] = The binding affinity was measured on glycine strych. ins receptor using [3H]- 5,7-diClkyn.acid as radioligand.; design: species or system Rattus norvegicus
[16] = target: Delta-type opioid receptor (Rattus norvegicus, UniProt P33533); assay: The binding affinity was measured on delta-opiate receptor using [3H]- dadle as radioligand.
Delta-type opioid receptor, sequence (P33533 whole entry): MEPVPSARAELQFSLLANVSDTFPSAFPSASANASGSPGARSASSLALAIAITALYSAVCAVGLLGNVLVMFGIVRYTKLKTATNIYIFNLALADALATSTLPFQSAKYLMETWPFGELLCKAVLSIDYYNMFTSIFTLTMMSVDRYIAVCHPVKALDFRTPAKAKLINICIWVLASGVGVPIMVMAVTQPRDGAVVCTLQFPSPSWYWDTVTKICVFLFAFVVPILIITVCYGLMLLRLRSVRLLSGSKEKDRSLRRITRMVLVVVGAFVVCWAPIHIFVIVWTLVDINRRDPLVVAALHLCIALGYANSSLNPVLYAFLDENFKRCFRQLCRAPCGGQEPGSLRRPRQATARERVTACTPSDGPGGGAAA

[17] = target: Alpha-2A adrenergic receptor (Rattus norvegicus, UniProt P22909); assay: The binding affinity was measured on alpha-2-adrenergic receptor using [3H]- clonidine as radioligand.
Alpha-2A adrenergic receptor, sequence (P22909 whole entry): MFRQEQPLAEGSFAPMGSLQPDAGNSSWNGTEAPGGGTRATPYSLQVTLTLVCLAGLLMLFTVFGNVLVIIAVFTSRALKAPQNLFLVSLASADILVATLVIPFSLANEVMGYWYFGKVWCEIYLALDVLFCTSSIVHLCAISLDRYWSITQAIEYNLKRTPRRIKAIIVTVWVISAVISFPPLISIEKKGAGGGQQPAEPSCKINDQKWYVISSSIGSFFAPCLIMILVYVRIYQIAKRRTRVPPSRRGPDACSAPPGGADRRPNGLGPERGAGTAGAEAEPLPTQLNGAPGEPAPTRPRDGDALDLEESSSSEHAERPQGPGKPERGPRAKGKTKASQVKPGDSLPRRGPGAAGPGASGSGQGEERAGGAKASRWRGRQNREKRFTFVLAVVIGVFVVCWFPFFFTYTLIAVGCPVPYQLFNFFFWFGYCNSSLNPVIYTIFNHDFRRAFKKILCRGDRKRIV

[18] = target: Kappa-type opioid receptor (Rattus norvegicus, UniProt P34975); assay: The binding affinity was measured on kappa-opiate receptor using [3H]- EKC as radioligand.
[19] = target: Interleukin-6 receptor subunit alpha (Rattus norvegicus, UniProt P22273); assay: The binding affinity was measured on […] receptor using [3H]- IL-6 as radioligand.; method in brief: as §2
Interleukin-6 receptor subunit alpha, sequence (P22273 whole entry): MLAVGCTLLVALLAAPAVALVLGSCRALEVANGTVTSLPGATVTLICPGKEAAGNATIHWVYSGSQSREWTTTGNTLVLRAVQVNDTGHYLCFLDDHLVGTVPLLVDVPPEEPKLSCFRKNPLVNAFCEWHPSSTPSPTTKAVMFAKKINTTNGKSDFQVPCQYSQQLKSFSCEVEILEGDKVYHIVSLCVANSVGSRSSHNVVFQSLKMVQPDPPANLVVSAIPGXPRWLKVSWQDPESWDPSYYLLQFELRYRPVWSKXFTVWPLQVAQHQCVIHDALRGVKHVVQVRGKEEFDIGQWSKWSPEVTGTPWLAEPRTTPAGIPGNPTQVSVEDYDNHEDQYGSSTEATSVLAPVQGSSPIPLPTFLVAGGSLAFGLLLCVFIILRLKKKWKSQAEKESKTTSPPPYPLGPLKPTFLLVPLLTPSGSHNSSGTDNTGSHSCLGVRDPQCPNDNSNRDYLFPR

[20] = The binding affinity was measured on melatonin receptor using [3H]- 2-iodo-melat as radioligand.
Mu-type opioid receptor = Mu-type opioid receptor (Rattus norvegicus, UniProt P33535); assay: The binding affinity was measured on mu-opiate receptor using [3H]- naloxone as radioligand.
[21] = target: Muscarinic acetylcholine receptor M3 (Rattus norvegicus, UniProt P08483); assay: The binding affinity was measured on muscarine M3 receptor using [3H]- N-Me-SCOPOL as radioligand.
Muscarinic acetylcholine receptor M3, sequence (P08483 whole entry): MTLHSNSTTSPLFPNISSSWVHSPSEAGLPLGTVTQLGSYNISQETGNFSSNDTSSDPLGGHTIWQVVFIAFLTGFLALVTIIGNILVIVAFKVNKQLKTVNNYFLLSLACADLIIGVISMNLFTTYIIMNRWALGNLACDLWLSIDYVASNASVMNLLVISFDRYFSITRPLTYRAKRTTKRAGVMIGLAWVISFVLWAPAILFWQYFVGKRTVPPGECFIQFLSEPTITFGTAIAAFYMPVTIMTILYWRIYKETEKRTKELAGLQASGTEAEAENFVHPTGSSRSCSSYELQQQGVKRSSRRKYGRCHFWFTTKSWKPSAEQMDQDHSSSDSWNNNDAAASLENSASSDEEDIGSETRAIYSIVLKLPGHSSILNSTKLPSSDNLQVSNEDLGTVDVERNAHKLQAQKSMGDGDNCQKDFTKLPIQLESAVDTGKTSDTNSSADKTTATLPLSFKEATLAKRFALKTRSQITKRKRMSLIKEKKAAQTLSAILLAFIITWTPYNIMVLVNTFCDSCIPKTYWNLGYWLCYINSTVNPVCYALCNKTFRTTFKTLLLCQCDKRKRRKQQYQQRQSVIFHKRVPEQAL

[22] = target: Sigma non-opioid intracellular receptor 1 (Rattus norvegicus, UniProt Q9R0C9); assay: The binding affinity was measured on sigma receptor using [3H]- (+)-3-PPP as radioligand.
[23] = The binding affinity was measured on substance P as radioligand.; design: species or system Rattus norvegicus
Mus musculus = species: Mus musculus; assay: Lowest effective dose affecting behavioral parameter in at least half of the animals.
D(3) dopamine receptor = D(3) dopamine receptor (Rattus norvegicus, UniProt P19020); assay: The binding affinity was measured on dopamine receptor D3 using [3H]- spiperone as radioligand.
D(3) dopamine receptor, sequence (P19020 whole entry): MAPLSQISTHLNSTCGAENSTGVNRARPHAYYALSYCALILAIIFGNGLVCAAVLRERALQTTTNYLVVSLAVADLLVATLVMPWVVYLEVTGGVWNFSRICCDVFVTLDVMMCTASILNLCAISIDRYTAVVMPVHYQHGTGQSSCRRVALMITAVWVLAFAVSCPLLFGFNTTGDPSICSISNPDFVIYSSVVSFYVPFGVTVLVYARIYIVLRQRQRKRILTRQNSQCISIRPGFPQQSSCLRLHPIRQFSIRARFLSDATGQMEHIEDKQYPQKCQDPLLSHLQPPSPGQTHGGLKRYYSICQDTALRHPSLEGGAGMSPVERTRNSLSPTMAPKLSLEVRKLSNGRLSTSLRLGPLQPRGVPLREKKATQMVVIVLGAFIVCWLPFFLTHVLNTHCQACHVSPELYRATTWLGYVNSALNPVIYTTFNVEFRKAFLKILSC

Cavia porcellus = species: Cavia porcellus; assay: The pA2 is the negative logarithm of the molar concentration of an antagonist which necessitates the doubling of the agonist dose to couteract the effect of that antagonist and restore the original response was measured in guinea pig isolated ileu m test.

Compound: Cc1nccn1CC1CCc2c(c3cccc4c3n2CCS4)C1=O (racemic)
Ki [1]: 0.77 nM

Compound: Cc1nccn1CC1CCc2c(c3cccc4c3n2CC4)C1=O (racemic)
Ki [1]: 0.23 nM

Compound: Cc1nccn1CC1CCc2c(c3cccc4c3n2CCO4)C1=O (racemic)
Ki [1]: 1.3 nM

Compound: Cc1nccn1CC1CCc2c(c3cccc4c3n2CCCC4)C1=O (racemic)
Ki [1]: 0.75 nM

Compound: Cc1[nH]cnc1CCC(=O)c1cn(C)c2ccccc12
Ki [1]: 0.28 nM

Compound: Cc1nc[nH]c1CCC(=O)c1cn2c3c(cccc13)SCC2
Ki [1]: 0.19 nM

Ki [2]: > 10 µM | Ki [3]: > 10 µM | Ki [4]: > 10 µM | Ki [5]: > 10 µM | Ki [6]: > 10 µM | Ki (D(1A) dopamine receptor): > 10 µM | Ki (D(2) dopamine receptor): > 10 µM | Ki [7]: > 10 µM | Ki (Histamine H1 receptor): > 10 µM | Ki (Histamine H3 receptor): > 10 µM | Ki [8]: > 10 µM | Ki [9]: 5.1 µM | Ki [10]: > 10 µM | Ki [14]: > 10 µM | Ki (Adrenergic receptor beta): > 10 µM | Ki [15]: > 10 µM | Ki [16]: > 10 µM | Ki [17]: > 10 µM | Ki [18]: > 10 µM | Ki [19]: > 10 µM | Ki [20]: > 10 µM | Ki (Mu-type opioid receptor): 2.9 µM | Ki [21]: > 10 µM | Ki [22]: 0.68 µM | Ki [23]: > 10 µM | Ki (D(3) dopamine receptor): > 10 µM
Compound: Cc1nccn1CC1CCc2c(c3ccccc3n2C)C1=O (stereo not drawn) [ONDANSETRON]
Ki [11]: > 10 µM | ED10 (Rattus norvegicus [12]): 0.165 mg/kg | Kb (Rattus norvegicus [13]): 0.00102 µM | LED (Mus musculus): 3 mg/kg | Kb (Cavia porcellus): 0.158 µM

Compound: Cc1nccn1CC1CCc2c(c3cccc4c3n2CCCCC4)C1=O (racemic)
Ki [1]: 1.1 nM

Compound: Cc1nccn1CC1CCc2c(c3cccc4c3n2CCCC4)C1=O (single isomer, unassigned; (-))
Ki [1]: 0.64 nM

Compound: Cc1[nH]cnc1CCC(=O)c1cn2c3c(cccc13)CCCC2
Ki [1]: 0.33 nM

Compound: Cc1[nH]cnc1CCC(=O)c1cn2c3c(cccc13)CCC2
Ki [1]: 0.075 nM

Compound: Cc1nccn1CC1CCc2c(c3cccc4c3n2CCCC4)C1=O (single isomer, unassigned; (+))
Ki [1]: 0.93 nM

Compound: Cc1nccn1C[C@H]1CCc2c(c3cccc4c3n2CCC4)C1=O [CILANSETRON]
Ki [2]: > 10 µM | Ki [3]: > 10 µM | Ki [4]: 5.4 µM | Ki [5]: > 10 µM | Ki [6]: > 10 µM | Ki (D(1A) dopamine receptor): > 10 µM | Ki (D(2) dopamine receptor): > 10 µM | Ki [7]: > 10 µM | Ki (Histamine H1 receptor): 6.5 µM | Ki (Histamine H3 receptor): > 10 µM | Ki [8]: > 10 µM | Ki [9]: 0.91 µM | Ki [10]: > 10 µM | Ki [11]: > 10 µM | ED10 (Rattus norvegicus [12]): 0.026 mg/kg | Kb (Rattus norvegicus [13]): 0.000115 µM | Ki [14]: > 10 µM | Ki (Adrenergic receptor beta): > 10 µM | Ki [15]: > 10 µM | Ki [16]: > 10 µM | Ki [17]: > 10 µM | Ki [18]: > 10 µM | Ki [19]: > 10 µM | Ki [20]: > 10 µM | Ki (Mu-type opioid receptor): 8.5 µM | Ki [21]: > 10 µM | Ki [22]: 0.34 µM | Ki [23]: > 10 µM | LED (Mus musculus): 30 mg/kg | Ki (D(3) dopamine receptor): > 10 µM | Kb (Cavia porcellus): 0.0158 µM
